Granule exo inh = LAMP-1 surface exposure blockers, TALL-104 cells – cell-based, flow cytometry, MLPCN library, primary screen | actives 0.66% (n = 360,000) | TALL-104 LAMP-1 surface exposure; cells stimulated with thapsigargin and PMA | inhibition, % at 10 µM;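 active = inhibition above about 55%, limit read from the data; inconclusive = no clear call, values can overlap the other calls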
EBI2 antag = EBI2 receptor antagonists, beta-arrestin recruitment, primary screen, cell-based, luminescence, 7a,25-OHC stimulation, uHTS; 7a,25-OHC stimulated; actives 0.81% (n = 360,000); G-protein coupled receptor 183 (Homo sapiens), P32249; inhibition, % at 5 µM; in the data active = inhibition above about 38%;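 note: enzyme fragment complementation signal reports receptor beta-arrestin coupling in cells; 0% = agonist plus DMSO wells and 100% = wells without agonist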
Target sequence (P32249 whole entry, looked up, the tested form may be a part): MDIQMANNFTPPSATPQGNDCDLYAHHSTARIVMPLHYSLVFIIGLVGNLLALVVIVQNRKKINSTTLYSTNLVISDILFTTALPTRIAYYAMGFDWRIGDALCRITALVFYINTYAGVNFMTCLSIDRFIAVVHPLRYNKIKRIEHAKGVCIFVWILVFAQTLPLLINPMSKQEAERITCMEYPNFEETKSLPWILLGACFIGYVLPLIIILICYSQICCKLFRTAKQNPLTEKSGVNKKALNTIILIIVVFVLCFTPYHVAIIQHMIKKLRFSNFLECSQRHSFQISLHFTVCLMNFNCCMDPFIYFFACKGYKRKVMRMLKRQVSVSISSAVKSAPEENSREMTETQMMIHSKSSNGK
MC4R antagonist = MC4R antagonists of cAMP signaling, primary screen, cell-based, TR-FRET, antagonist arm of biased-ligand search; inhibition, % at 6.5 µM; actives 0.48% (n = 360,000); AID 540295, 2011; MC4R-expressing cells, MTII-stimulated cAMP, LANCE TR-FRET;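 active = inhibition above its plate's cutoff, the mean of tested wells on that plate plus 3 SD, cut at about 29% in these data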;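 note: 0% = Melanotan II alone and 100% = Melanotan II plus saturating MCL0020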
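System – human MC4R-expressing U2OS cells · Also added – Melanotan II · Dosing – one concentration, 6.5 µM nominal · Timing – 30-min compound, 1-h challenge, 1-h detection, room temperature · Measured by – Eu-cAMP/anti-cAMP TR-FRET, emission 671 nm · Replicates – singlicate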
Myeloid diff 2 = induction of myeloid progenitor differentiation, primary screen, cell-based, flow cytometry, MLPCN library; actives 1% (n = 360,000); ER-HoxA9 myeloid progenitors, lysozyme-GFP differentiation; calls only at 10 µM;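 active = normalized GFP-positive differentiation at or above the plate's own cutoff, the solvent-only control mean plus 3 SD; inconclusive = no clear call, values can overlap the other calls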;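 note: cells exposed to compound for four days before flow analysis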
MC4R barr agon = MC4R agonists recruiting beta-arrestin, primary screen, cell-based, luminescence, agonist arm of biased-ligand search | activation, % at 8.9 µM | U2OS MC4R beta-arrestin complementation; percent of melanotan II response, DMSO zero | actives 0.98% (n = 360,000);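 active = activation above a per-plate cutoff, the mean activation of sample wells on that plate plus 3 SD, cut at about 8% in these data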
Active calls of the source: *. A selection: hits, their analogues and other compounds. The true share with any hit is near 3.7%.

`COc1ccc(NC(=O)c2ccc(NC3CC(=O)N(c4ccc(C)cc4C)C3=O)cc2)cc1` (stereo not drawn) gave Granule exo inh -1, EBI2 antag 39, MC4R antagonist 10, Myeloid diff 2 inactive and MC4R barr agon 8.2*.
For Cc1c(C=O)c2cc(OCc3ccccc3)ccc2n1C the results were Granule exo inh 69*, EBI2 antag 4, MC4R antagonist -3, Myeloid diff 2 inactive and MC4R barr agon 0.
Screening Cc1cc(C)c(S(=O)(=O)N2CCN(C(=O)N3CCCCC3)CC2)c(C)c1 returned Granule exo inh -2, EBI2 antag 5, MC4R antagonist 0, Myeloid diff 2 active and MC4R barr agon 2.
`CC(C)(C)C#CCn1c(/C=[N+](\[O-])C2CCCCC2)nc2ccccc21` gave Granule exo inh 0, EBI2 antag -12, MC4R antagonist -3, Myeloid diff 2 inactive and MC4R barr agon 1.
Cc1oc(=O)c(NC(=O)c2ccccc2)cc1C(=O)c1ccccc1 was read as Granule exo inh 75*, EBI2 antag 5, MC4R antagonist 6, Myeloid diff 2 inactive and MC4R barr agon -3.
For CC1=NN(c2ccc(C)cc2)C(=O)/C1=C\c1ccc(Br)s1 the results were Granule exo inh -1, EBI2 antag 38, MC4R antagonist -6, Myeloid diff 2 inactive and MC4R barr agon -2.
COC(=O)c1c(NC(=O)c2ccc(OC(C)C)cc2)sc2c1CC(C)(C)NC2(C)C was read as Granule exo inh 3, EBI2 antag 7, MC4R antagonist 5, Myeloid diff 2 active and MC4R barr agon 2.
`Cc1cccc(NC(=O)CCC(=O)N2CCOCC2)n1` gave Granule exo inh 0, EBI2 antag -6, MC4R antagonist 12, Myeloid diff 2 inactive and MC4R barr agon 5.
For CCn1nc(C)cc1C(=O)Sc1ccc(C)cc1 the results were Granule exo inh -5, EBI2 antag -15, MC4R antagonist 7, Myeloid diff 2 inactive and MC4R barr agon 0.
For CCOc1cc(C)cc2oc(=O)cc(-c3ccccc3)c12 the results were Granule exo inh 24, EBI2 antag 19, MC4R antagonist -4, Myeloid diff 2 inactive and MC4R barr agon 5.
Screening COc1ccc(-c2nnn(CC(=O)N(CC(=O)NC3CCCC3)c3ccccc3F)n2)cc1OC returned Granule exo inh 7, EBI2 antag 16, MC4R antagonist 5, Myeloid diff 2 inactive and MC4R barr agon -1.
COCCN(CC(=O)Nc1cccc(C)c1C)C(=O)CN1C(=O)NC2(CCCCC2)C1=O was read as Granule exo inh -1, EBI2 antag 1, MC4R antagonist 16, Myeloid diff 2 inactive and MC4R barr agon 5.
For O=C(Nc1ccc(-c2nc3ccccc3o2)cc1)c1ccc(N2CCOCC2)c([N+](=O)[O-])c1 the results were Granule exo inh -3, EBI2 antag -36, MC4R antagonist 16 and MC4R barr agon 1.
Screening CCN(CC)c1ccc(/C=C2/SC(=O)N(C(C)C)C2=O)o1 returned Granule exo inh 78*, EBI2 antag 42*, MC4R antagonist 7, Myeloid diff 2 active and MC4R barr agon -1.
`COc1ccc(-c2cc3ccc(OCC(C)=O)cc3oc2=O)cc1` gave Granule exo inh -1, EBI2 antag -2, MC4R antagonist 12, Myeloid diff 2 inactive and MC4R barr agon -1.
Screening O=C(CCS(=O)(=O)c1ccccc1)Nc1nc(-c2ccc(F)cc2)cs1 returned Granule exo inh 2, EBI2 antag 12, MC4R antagonist 2, Myeloid diff 2 active and MC4R barr agon 3.
Screening COc1cccc(-c2cc(C(=O)NCCc3ccccc3)no2)c1 returned Granule exo inh -6, EBI2 antag -19, MC4R antagonist 5, Myeloid diff 2 inactive and MC4R barr agon 8.
For COCCN1C(=O)/C(=C/c2ccc(OCc3ccc(C(=O)O)cc3)c(OC)c2)SC1=Nc1ccccc1 the results were Granule exo inh 79*, EBI2 antag 20, MC4R antagonist 18, Myeloid diff 2 inactive and MC4R barr agon 0.
Screening Cc1ccc(NC(=O)CCn2cnc3ccccc3c2=O)cc1 returned Granule exo inh 8, EBI2 antag -3, MC4R antagonist 7, Myeloid diff 2 inactive and MC4R barr agon 0.
For CCCCOc1ccccc1NC(=O)C=C(C)C the results were Granule exo inh 6, EBI2 antag -6, MC4R antagonist 6, Myeloid diff 2 inactive and MC4R barr agon 0.
Screening COc1cc(/C=N/Nc2nc(C)nc3c2cnn3-c2ccccc2)ccc1O returned Granule exo inh 12, EBI2 antag 56*, MC4R antagonist -43, Myeloid diff 2 inactive and MC4R barr agon 1.
Screening CC(C)C(N)c1csc(NC(=O)Nc2cccc(Cl)c2)n1 (stereo not drawn) returned Granule exo inh 2, EBI2 antag 2, MC4R antagonist -3, Myeloid diff 2 active and MC4R barr agon -1.
For Nc1nc2ccccc2cc1C(=O)NCc1ccc(Cl)cc1Cl the results were Granule exo inh -4, EBI2 antag -16 and Myeloid diff 2 inactive.
`O=C1C=C(Nc2ccc(O)cc2)C(=O)c2ccccc21` gave Granule exo inh 0, EBI2 antag -5, MC4R antagonist -23, Myeloid diff 2 active and MC4R barr agon 0.
Screening Cc1ccccc1Oc1cc(-n2ncc(Cl)c(Cl)c2=O)ncn1 returned Granule exo inh 14, EBI2 antag 68*, MC4R antagonist 51*, Myeloid diff 2 inconclusive and MC4R barr agon -4.
For Cc1ccccc1S(=O)(=O)Cc1ccc(C(=O)NCCN(C)Cc2ccccc2)o1 the results were Granule exo inh 11, EBI2 antag -9, MC4R antagonist 0, Myeloid diff 2 active and MC4R barr agon 0.
`N#CC1(NC(=O)COC(=O)c2ccccc2[N+](=O)[O-])CCCCC1` gave Granule exo inh 0, EBI2 antag -1, MC4R antagonist 0, Myeloid diff 2 inactive and MC4R barr agon -1.
CC[C@]12c3[nH]c4ccccc4c3CCN1C(=O)C(CC(=O)NCc1ccc(OC)c(OC)c1)C[C@@H]2C(=O)N1CCN(C(=O)C2CC2)CC1 (stereo partly drawn) was read as Granule exo inh -2, EBI2 antag -10, MC4R antagonist 2, Myeloid diff 2 inactive and MC4R barr agon 3.
